# Laboratory results taken from ChEMBL document CHEMBL1135466, “Potent antimalarial febrifugine analogues against the plasmodium malaria parasite” (J Med Chem, 2002).
# Columns and labels:
# [1] = In vitro antimalarial activity against the Plasmodium falciparum FCR3; assay type: functional
# [2] = test system: FM3A; experiment: In vitro cytotoxicity against mouse mammary FM3A cells; assay type: cell-based
# [3] = test system: FM3A; experiment: Selectivity ratio of cytotoxicity against FM3A cells to antimalarial activity against Plasmodium falciparum FCR3; assay type: functional, Mus musculus
# [4] = test system: Plasmodium berghei; experiment: (§1) In vivo antimalarial activity against Plasmodium berghei infected mice (Mus musculus); assay type: functional
# Summary of the method: (§2)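 Infected mice were dosed, and activity is reported as the doses giving 50% and 90% effect (ED50 and ED90), in µmol/kg.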
# [5] = test system: Plasmodium berghei; experiment: as §1; assay type: functional; summary of the method: as §2; remark: listed apart in the source
SMILES,EC50 [1] [nM],EC50 [2] [nM],Selectivity [3],ED50 [4] [µmol/kg],ED90 [4] [µM/kg],ED50 [5] [µmol/kg]
O=C(C[C@@H]1NCCC[C@H]1O)Cn1cnc2ccccc2c1=O [FEBRIFUGINE],700,–,243,1,5,–
O=c1ccncn1CC1(O)CC2NCCC[C@@H]2O1 (some centres undefined),40,7000,175,–,–,–
CC(=O)O[C@H]1CCCN(C(C)=O)C1CC(=O)Cn1cnc2ccccc2c1=O (some centres undefined),910,> 29000,>32,–,–,–
O=C(CC1NCCCC1=O)Cn1cnc2ccccc2c1=O (centres undefined),20,10000,500,1.3,6.2,–
C[C@@H]1CC[C@H]2[C@@H](C)C(=O)O[C@@H]3O[C@@]4(C)CC[C@@H]1[C@]32OO4 [ARTEMISININ],10,–,1000,–,46,–
O=c1c2ccccc2ccn1CC1(O)CC2NCCC[C@@H]2O1 (some centres undefined),2100,> 6300,>3,–,–,–
CC1(C)[C@@H](n2cnc3ccccc3c2=O)[C@H](O)C[C@@H]2[C@@H](O)CCCN21,300,85000,283,–,–,–
COCO[C@H]1CCCN2CO[C@H](Cn3cnc4ccccc4c3=O)C[C@H]12,8.6,2500,291,–,–,–
O=c1c2ccccc2ncn1CC1(O)C[C@@H]2NCCC[C@@H]2O1 (some centres undefined) [ISOFEBRIFUGINE],3.4,–,53,211,>267,–
CC1(C)[C@@H](n2cnc3ccccc3c2=O)[C@@H](O)C[C@@H]2[C@@H](O)CCCN21,400,2800,70,–,–,–
O=C(CC1NCCC[C@@H]1O)Cn1cnccc1=O (some centres undefined),–,> 19000,>32,–,–,–
CC1(C)[C@@H](n2cnc3ccccc3c2=O)C=C[C@@H]2[C@@H](O)CCCN21,4800,> 32000,>7,–,–,–
CNc1ccccc1C(=O)NC1[C@@H](O)C[C@@H]2[C@@H](O)CCCN2C1(C)C (some centres undefined),600,> 17000,>28,–,–,–
CC(=O)O[C@H]1CCCN2[C@@H]1CC(=O)[C@H](n1cnc3ccccc3c1=O)C2(C)C,3.6,1300,361,–,–,–
COC1=C[C@@H]2[C@@H](O)CCCN2C(C)(C)[C@H]1n1cnc2ccccc2c1=O,1300,> 66000,>51,–,–,–
O=c1c2ccccc2ncn1C[C@@H]1C[C@@H]2[C@H](O)CCCN2CO1,840,> 25000,>30,–,–,–
CC1(C)[C@@H](n2cnc3ccccc3c2=O)CC[C@@H]2[C@@H](O)CCCN21,830,> 22000,>27,–,–,–
O=c1c2ccccc2ncn1C[C@@H]1C[C@@H]2[C@@H](O)CCCN2CO1,–,3800,1027,82,–,> 180
O=c1c2ccccc2ncn1C[C@@H](O)CC1NCCC[C@@H]1O (some centres undefined),20,–,750,2.9,22,–
CCN(CC)CCCC(C)Nc1ccnc2cc(Cl)ccc12 (centres undefined) [CHLOROQUINE],18,–,–,4.7,9.4,–

# Further lines, with some results ahead:
EC50 [1] [nM],SMILES,EC50 [2] [nM],Selectivity [3],ED50 [4] [µmol/kg],ED90 [4] [µM/kg],ED50 [5] [µmol/kg]
4800,CCOC(=O)N1CCC[C@H](O)C1CC(=O)Cn1cnc2ccccc2c1=O (some centres undefined),> 17000,>3.5,–,–,–
2.8,CC1(C)[C@H](n2cnc3ccccc3c2=O)C(=O)C[C@H]2[C@@H](O)CCCN21,–,857,–,–,–
800,CC1(C)[C@H](n2cnc3ccccc3c2=O)[C@H](O)C[C@H]2[C@@H](O)CCCN21,> 24000,>30,–,–,–
420,CC1(C)[C@@H](N2CNc3ccccc3C2=O)[C@@H](O)C[C@@H]2[C@@H](O)CCCN21,> 16000,>38,–,–,–
7000,CC(=O)O[C@H]1CCCN2[C@H]1C[C@@H](OC(C)=O)[C@@H](n1cnc3ccccc3c1=O)C2(C)C,> 21000,>3,–,–,–
500,O=C(CC1NCCC[C@@H]1O)Cn1ccc2ccccc2c1=O (some centres undefined),> 16000,>32,–,–,–
1.9,CC1(C)[C@@H](n2cnc3ccccc3c2=O)C(=O)C[C@@H]2C(=O)CCCN21,5900,>3105,–,–,–
400,CC(=O)O[C@H]1CCCN2[C@H]1C[C@@H](O)[C@@H](n1cnc3ccccc3c1=O)C2(C)C,> 11000,>28,–,–,–
100,CC1(C)[C@@H](n2cnc3ccccc3c2=O)C(=O)C[C@@H]2[C@@H](O)CCC[N+]21[O-] (some centres undefined),> 29000,>290,–,–,–
1.6,CC1(C)[C@@H](n2cnc3ccccc3c2=O)C(=O)C[C@@H]2[C@@H](O)CCCN21,–,238,–,–,–
3400,CC1(C)[C@H](n2cnc3ccccc3c2=O)[C@@H](O)C[C@H]2[C@@H](O)CCCN21,> 100000,>28,–,–,–
19,CC(=O)O[C@H]1CCCN2[C@H]1CC(=O)[C@@H](n1cnc3ccccc3c1=O)C2(C)C,7000,368,–,–,–
